Data published in ChEMBL document CHEMBL1131640, “L-carnitine esters as "soft", broad-spectrum antimicrobial amphiphiles” (J Med Chem, 1998).

What was measured:
Format in all cases: functional
Aspergillus niger = assay: Minimal inhibitory concentration against Aspergillus niger
Outline: (§1)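 Microtiter broth dilution MIC assay. Strains: S. aureus, S. faecalis, E. coli, P. vulgaris and C. albicans were wild-type clinical isolates; S. cerevisiae ATCC 7752, A. fumigatus ATCC 28212, A. niger ATCC 16404 and M. mucedo ATCC 7941.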

Staphylococcus aureus = assay: Minimal inhibitory concentration against Staphylococcus aureus; outline: as §1
Enterococcus faecalis = assay: Minimal inhibitory concentration against Streptococcus faecalis; outline: as §1
Aspergillus fumigatus = assay: Minimal inhibitory concentration against Aspergillus fumigatus; outline: as §1
Proteus vulgaris = assay: Minimal inhibitory concentration against Proteus vulgaris; outline: as §1
Saccharomyces cerevisiae = assay: Minimal inhibitory concentration against Saccharomyces cerevisiae; outline: as §1
Escherichia coli = assay: Minimal inhibitory concentration against Escherichia coli; outline: as §1
Candida albicans = assay: Minimal inhibitory concentration against Candida albicans; outline: as §1
Mucor mucedo = assay: Minimal inhibitory concentration against Mucor mucedo; outline: as §1

Row | SMILES | MIC (Aspergillus niger) | MIC (Staphylococcus aureus) | MIC (Enterococcus faecalis) | MIC (Aspergillus fumigatus) | MIC (Proteus vulgaris) | MIC (Saccharomyces cerevisiae) | MIC (Escherichia coli) | MIC (Candida albicans) | MIC (Mucor mucedo)
1 | C=CCCCCCCCCCOC(=O)C[C@H](C[N+](C)(C)C)OC(=O)CC(C)C.[Cl-] | 6.25 mg/L | 12.5 mg/L | 3.12 mg/L | 12.5 mg/L | 50 mg/L | 6.25 mg/L | 25 mg/L | 6.25 mg/L | 12.5 mg/L
2 | CCCCCCCCCCCCCCCCOC(=O)C[C@@H](O)C[N+](C)(C)C.[Cl-] | 3.12 mg/L | 6.25 mg/L | 3.12 mg/L | 6.25 mg/L | > 100 mg/L | > 100 mg/L | > 100 mg/L | 6.25 mg/L | 6.25 mg/L
3 | CCCCCCCCCCOC(=O)C[C@H](C[N+](C)(C)C)OC(=O)CCCCCC.[Cl-] | 25 mg/L | 3.12 mg/L | 3.12 mg/L | 25 mg/L | 50 mg/L | 3.12 mg/L | 25 mg/L | 3.12 mg/L | 50 mg/L
4 | CCCCCCCCCCCCCCCCCC(=O)O[C@H](CC(=O)O)C[N+](C)(C)C.[Cl-] | > 100 mg/L | > 100 mg/L | 25 mg/L | > 100 mg/L | > 100 mg/L | > 100 mg/L | > 100 mg/L | > 100 mg/L | > 100 mg/L
5 | CCCCCCCCCCCCOC(=O)C[C@H](C[N+](C)(C)C)OC(=O)C(C)C.[Cl-] | – | 6.25 mg/L | 3.12 mg/L | – | 100 mg/L | – | 25 mg/L | – | –
6 | CCCCCCCCCCC(=O)O[C@H](CC(=O)OCCOc1ccccc1)C[N+](C)(C)C.[Cl-] | 25 mg/L | 6.25 mg/L | 3.12 mg/L | 25 mg/L | 50 mg/L | 12.5 mg/L | 25 mg/L | 3.12 mg/L | 50 mg/L
7 | CCCCCCCCCCCCCOC(=O)C[C@H](C[N+](C)(C)C)OC(=O)CC(C)C.[Cl-] | – | 3.12 mg/L | 1.56 mg/L | – | 100 mg/L | – | 100 mg/L | – | –
8 | CCCCCCCCCCCOC(=O)C[C@H](C[N+](C)(C)C)OC(=O)CCCCCCCCCC.[Cl-] | – | > 100 mg/L | 3.12 mg/L | – | > 100 mg/L | > 100 mg/L | > 100 mg/L | – | –
9 | CCCCCCCCCCCCCOC(=O)C[C@H](C[N+](C)(C)C)OC(=O)C(C)CCCC.[Cl-] (stereo partly specified) | – | 6.25 mg/L | 6.25 mg/L | – | > 100 mg/L | – | > 100 mg/L | – | –
10 | CCCCCCCCCCCOC(=O)C[C@H](C[N+](C)(C)C)OC(=O)CCCBr.[Cl-] | 12.5 mg/L | 6.25 mg/L | 3.12 mg/L | 12.5 mg/L | 100 mg/L | 3.12 mg/L | 50 mg/L | 3.12 mg/L | 25 mg/L
11 | CCCCCCCCCCC(=O)O[C@H](CC(=O)OCCCCCCC(F)(F)C(F)(F)C(F)(F)C(F)(F)F)C[N+](C)(C)C.[Cl-] | 12.5 mg/L | 12.5 mg/L | – | 25 mg/L | > 100 mg/L | 12.5 mg/L | > 100 mg/L | 12.5 mg/L | 50 mg/L
12 | CCCCCCCOC(=O)C[C@H](C[N+](C)(C)C)OC(=O)CCOc1ccccc1.[Cl-] | > 100 mg/L | > 100 mg/L | > 100 mg/L | > 100 mg/L | > 100 mg/L | > 100 mg/L | > 100 mg/L | > 100 mg/L | > 100 mg/L
13 | CCCCCCCCCCCOC(=O)C[C@H](C[N+](C)(C)C)OC(=O)CCCCCCC.[Cl-] | – | 3.12 mg/L | 3.12 mg/L | – | > 100 mg/L | > 100 mg/L | 25 mg/L | – | –
14 | CCCCCCCCCCCOC(=O)C[C@H](C[N+](C)(C)C)OC(=O)CC(C)C.[Cl-] | – | 6.25 mg/L | 3.12 mg/L | – | 50 mg/L | – | 25 mg/L | – | –
15 | CCCCCCCCCCCCCOC(=O)C[C@H](C[N+](C)(C)C)OC(=O)CCCCCCCC.[Cl-] | 25 mg/L | 12.5 mg/L | 6.25 mg/L | 100 mg/L | > 100 mg/L | 12.5 mg/L | > 100 mg/L | 12.5 mg/L | 50 mg/L
16 | CCCCCCCCCCCCCCCCOC(=O)C[C@H](C[N+](C)(C)C)OC(=O)CC(C)C.[Cl-] | – | 6.25 mg/L | 3.12 mg/L | – | > 100 mg/L | 3.12 mg/L | > 100 mg/L | – | –
17 | CCCCCCCCOC(=O)C[C@H](C[N+](C)(C)C)OC(=O)CC(C)C.[Cl-] | > 100 mg/L | 50 mg/L | 50 mg/L | > 100 mg/L | > 100 mg/L | > 100 mg/L | > 100 mg/L | > 100 mg/L | > 100 mg/L
18 | CCCCCCCCOC(=O)C[C@H](C[N+](C)(C)C)OC(=O)CCCCCCCC.[Cl-] | 6.25 mg/L | 3.12 mg/L | 3.12 mg/L | 12.5 mg/L | 50 mg/L | 3.12 mg/L | 25 mg/L | 3.12 mg/L | 25 mg/L
19 | CCCCCCCCCCCCOC(=O)C[C@H](C[N+](C)(C)C)OC(=O)CC(C)C.[Cl-] | – | 3.12 mg/L | 3.12 mg/L | – | > 100 mg/L | 1.56 mg/L | 100 mg/L | – | –
20 | CCCCCCCCCCCCOC(=O)C[C@H](C[N+](C)(C)C)OC(=O)CCCCCC.[Cl-] | 6.25 mg/L | 3.12 mg/L | 1.56 mg/L | 3.12 mg/L | > 100 mg/L | 3.12 mg/L | > 100 mg/L | 3.12 mg/L | 12.5 mg/L
21 | CCCCCCCCCCC(=O)O[C@H](CC(=O)OCCC(F)(F)C(F)(F)C(F)(F)C(F)(F)C(F)(F)C(F)(F)C(F)(F)C(F)(F)F)C[N+](C)(C)C.[Cl-] | > 100 mg/L | > 100 mg/L | > 100 mg/L | > 100 mg/L | > 100 mg/L | > 100 mg/L | > 100 mg/L | > 100 mg/L | > 100 mg/L
22 | CCCCCCCCCCCC(=O)O[C@H](CC(=O)OCCOc1ccccc1)C[N+](C)(C)C.[Cl-] | 12.5 mg/L | 6.25 mg/L | 3.12 mg/L | 12.5 mg/L | 100 mg/L | 3.12 mg/L | 50 mg/L | 3.12 mg/L | 25 mg/L
23 | CCCCCCCCCCCCCOC(=O)C[C@H](C[N+](C)(C)C)OC(=O)CCCCCCCCCC.[Cl-] | 100 mg/L | 50 mg/L | 25 mg/L | > 100 mg/L | > 100 mg/L | 25 mg/L | > 100 mg/L | 25 mg/L | 50 mg/L
24 | CCCCCCCCCCCCCOC(=O)C[C@H](C[N+](C)(C)C)OC(=O)CCCCCC.[Cl-] | – | 6.25 mg/L | 3.12 mg/L | – | > 100 mg/L | – | > 100 mg/L | – | –
25 | CCCCCCCCCCCOC(=O)C[C@@H](O)C[N+](C)(C)C.[Cl-] | > 100 mg/L | 12.5 mg/L | 25 mg/L | > 100 mg/L | > 100 mg/L | > 100 mg/L | > 100 mg/L | > 100 mg/L | > 100 mg/L
26 | CCCCCCCCCCCOC(=O)C[C@H](C[N+](C)(C)C)OC(=O)CCC(C)C.[Cl-] | – | 3.12 mg/L | 1.56 mg/L | – | > 100 mg/L | – | 25 mg/L | – | –
27 | CCCCCCCCCCCCCOC(=O)C[C@H](C[N+](C)(C)C)OC(=O)CCCCCCC.[Cl-] | – | 6.25 mg/L | 6.25 mg/L | – | > 100 mg/L | – | > 100 mg/L | – | –
